pEC50: −log10 of the molar value. The source made the active and inactive calls. No cut-off for these calls is given here.
Columns and labels:
[1] = Half life in C57BL/6 mouse at 20 mg/kg, po; type: ADME, organism-based; parameters: dose 20 mg/kg, route oral; conditions: in vivo
Method in brief: (§1)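 Mouse PK study, IV and PO; compound formulated at 2.5 mg/mL in PEG300/Tween 80 (4:1). IV dose 5 mpk (AUC, Cmax, clearance, Vss); oral dose 20 mpk (AUC, Cmax, bioavailability, t1/2).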

[2] = Volume of distribution at steady state in C57BL/6 mouse at 5 mg/kg, iv; type: ADME, organism-based; parameters: dose 5 mg/kg, route intravenous; conditions: in vivo, read-out: Vss; method in brief: as §1
[3] = test system: Macrophage; experiment: Induction of APO-AI-dependent cholesterol efflux in mouse macrophages; type: functional, cell-based
Method in brief: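 Peritoneal macrophages labelled 24 h with [3H]cholesterol (1.0 µCi/mL) plus ACAT inhibitor 58-035 (2 µg/mL), with compound. Then 2–4 h equilibration in label-free medium with compound. Efflux for 4 h into DMEM/0.2% BSA with or without apoAI (15 µg/mL). apoAI-dependent efflux = medium radioactivity as % of total cell plus medium. Triplicate.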

[4] = Cmax in C57BL/6 mouse at 20 mg/kg, po; type: ADME, organism-based; parameters: dose 20 mg/kg, route oral; conditions: in vivo; method in brief: as §1
[5] = test system: Macrophage; experiment: Induction of ABCA1 gene expression in LXRalpha and LXRbeta deficient mouse macrophages; type: functional, cell-based
Method in brief: (§2)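 Thioglycollate-elicited peritoneal macrophages from LXR-null mice, plated 24 h. Treated as for THP-1 without PMA: 2% lipoprotein-deficient serum medium, compound in DMSO for 24 h. ABCA1 mRNA by TaqMan qRT-PCR with 36B4 control, fold vs DMSO. Two concentrations used.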

[6] = target: Peroxisome proliferator-activated receptor (Homo sapiens) (UniProt P37231+Q07869+Q03181); experiment: Activity at PPAR by cell based assay
[7] = target: T1, Oxysterols receptor LXR-beta (Homo sapiens) (UniProt P55055); experiment: Activity at human LXRbeta by Gal4 transactivation assay relative to GW-3965
T1 sequence (whole entry): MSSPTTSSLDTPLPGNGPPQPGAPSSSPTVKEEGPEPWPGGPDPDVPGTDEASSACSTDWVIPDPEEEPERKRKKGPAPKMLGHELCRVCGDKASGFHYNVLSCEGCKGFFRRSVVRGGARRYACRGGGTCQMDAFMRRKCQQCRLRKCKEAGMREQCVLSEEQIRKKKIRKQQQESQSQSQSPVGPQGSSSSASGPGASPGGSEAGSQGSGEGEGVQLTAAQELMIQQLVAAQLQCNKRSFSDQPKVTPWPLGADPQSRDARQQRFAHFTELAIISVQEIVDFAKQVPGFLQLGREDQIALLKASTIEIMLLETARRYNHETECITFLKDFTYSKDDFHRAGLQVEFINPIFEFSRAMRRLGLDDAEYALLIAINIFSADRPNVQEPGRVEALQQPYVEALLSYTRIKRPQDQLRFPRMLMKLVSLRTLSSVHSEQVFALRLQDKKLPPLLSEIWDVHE
Method in brief: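 GAL4 DBD fused to hLXRα or hLXRβ LBD in pcDNA3, co-transfected into HepG2 with luciferase reporter. Cells in DMEM with 10% lipoprotein-deficient FBS, 7.5 µM lovastatin, 100 µM mevalonic acid. Ligand added 24 h post-transfection as 11-point curves from 10 µM; luciferase read after 16 h. Run in quadruplicate. %E = max fold induction vs max fold induction of reference dual agonist in same experiment.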

[8] = test system: Hepatocyte; experiment: Induction on FAS gene expression in human primary hepatocytes at 1 uM; type: functional, cell-based
Method in brief: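 Primary human hepatocytes treated with 1 µM compound; FAS mRNA measured by TaqMan-based qRT-PCR.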

[9] = test system: Liver; experiment: Effect on ABCA1 gene expression in C57BL/6 mouse liver; type: functional, tissue-based
Method in brief: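 Male C57BL/6 mice, 10 weeks old, chow-fed, gavaged daily with vehicle or compound (20–200 mpk) for 3 days. Fasted overnight before the last dose; killed 3 h later. Tissue RNA analysed by TaqMan qRT-PCR.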

[10] = target: T2, Vitamin D3 receptor (Homo sapiens) (UniProt P11473); experiment: Activity at VDR by cell based assay; type: functional
T2 sequence (whole entry): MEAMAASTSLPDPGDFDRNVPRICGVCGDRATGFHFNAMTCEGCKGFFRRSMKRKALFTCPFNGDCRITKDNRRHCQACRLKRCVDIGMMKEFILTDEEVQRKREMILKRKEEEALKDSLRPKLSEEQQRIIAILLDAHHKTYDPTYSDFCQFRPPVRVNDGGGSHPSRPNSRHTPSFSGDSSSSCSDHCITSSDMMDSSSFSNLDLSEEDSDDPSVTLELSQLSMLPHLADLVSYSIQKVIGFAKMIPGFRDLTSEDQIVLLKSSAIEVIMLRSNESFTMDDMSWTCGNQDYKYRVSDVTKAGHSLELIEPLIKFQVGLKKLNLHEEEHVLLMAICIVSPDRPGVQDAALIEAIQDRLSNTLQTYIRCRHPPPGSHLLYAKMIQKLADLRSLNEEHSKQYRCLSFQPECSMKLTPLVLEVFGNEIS

[11] = test system: HepG2; experiment: Increase in FAS gene expression in HepG2 cells at 10 uM relative to GW-3965; type: functional, Homo sapiens
[12] = target: T3, Oxysterols receptor LXR-alpha (Homo sapiens, UniProt Q13133); experiment: Agonist activity at GAL-linked human LXRalpha expressed in THP1 cells assessed as stimulation of coactivator recruitment by FRET assay; type: functional
T3 sequence (Q13133 whole entry): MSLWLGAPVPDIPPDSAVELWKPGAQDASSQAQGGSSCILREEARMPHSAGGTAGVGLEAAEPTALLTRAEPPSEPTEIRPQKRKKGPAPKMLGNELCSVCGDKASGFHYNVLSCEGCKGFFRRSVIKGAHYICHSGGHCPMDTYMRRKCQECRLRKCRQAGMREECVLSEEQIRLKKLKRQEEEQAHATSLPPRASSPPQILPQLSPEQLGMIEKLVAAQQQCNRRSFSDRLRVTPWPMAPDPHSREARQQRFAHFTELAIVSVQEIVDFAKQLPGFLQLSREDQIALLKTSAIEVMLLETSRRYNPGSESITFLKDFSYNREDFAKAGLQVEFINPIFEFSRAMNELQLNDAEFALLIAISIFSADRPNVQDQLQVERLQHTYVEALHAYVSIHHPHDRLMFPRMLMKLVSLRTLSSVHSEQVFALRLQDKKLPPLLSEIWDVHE
Method in brief: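 Cell-free TR-FRET coactivator recruitment: 20 nM His-tagged hLXRα or hLXRβ, 300 nM biotinylated SRC-1 peptide, Eu-anti-His antibody, APC-streptavidin. 12-point curves from 20 µM; 1 h at 37 °C. Duplicate. %E = maximal coactivator recruitment relative to reference dual agonist in same experiment.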

[13] = test system: Macrophage; experiment: Induction of ABCA1 gene expression in LXRbeta deficient mouse macrophages; type: functional, cell-based; method in brief: as §2
[14] = Bioavailability in C57BL/6 mouse at 20 mg/kg, po; type: ADME, organism-based; conditions: in vivo; method in brief: as §1
[15] = test system: THP-1; experiment: Increase in ABCA1 gene expression in THP1 cells at 1 uM relative to GW-3965; type: functional, Homo sapiens
Method in brief: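 THP-1 cells differentiated with 40 ng/mL PMA for 1 day, then switched to RPMI with 2% lipoprotein-deficient FBS. Compound added 6 h later at 1 or 10 µM in DMSO, incubated 24 h. ABCA1 mRNA by one-step TaqMan qRT-PCR, triplicate, multiplexed with 36B4; fold induction vs DMSO, expressed relative to reference dual agonist.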

Compound: COc1cccc(C2SC(c3ccc(Cl)cc3)=NN2C(=O)c2c(F)cc(F)cc2F)c1OC (racemic)
- half-life [1]: 6.7 h
- Vd [2]: 1.65 L/kg
- Activity [3]: Active
- Cmax [4]: 4.9 µM
- Activity [5]: inactive
- Activity [6]: inactive
- Efficacy [7]: 82%
- Activity [8]: inactive
- Activity [9]: inactive
- Activity [10]: inactive
- Activity [11]: 33%
- pEC50 [12]: 5.64
- Activity [13]: Active
- bioavailability [14]: 28%
- Activity [15]: 34%

Source: ChEMBL document CHEMBL1148736, “N-Acylthiadiazolines, a new class of liver X receptor agonists with selectivity for LXRbeta” (J Med Chem, 2007)
